Tests used:
Majidae [1] = test: The compound was tested for its ability to block the excitability of spider crab walking leg nerve bundles, the peak action potential amplitude, upon washing in physiological saline for 20 minutes.; format: functional, organism-based
How it was run: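 Spider crab (Libinia emarginata) nerve bundles exposed to 1 mM compound in bath for 20 min, then washed 20 min in physiological saline (pH 8.0); stimulation with 0.4-ms threshold pulses at 18-20 °C; value is percent recovery of peak compound action potential amplitude relative to control; mean ± SE of 4-6 experiments.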

Majidae [2] = test: The compound was tested for its ability to block the excitability of spider crab walking leg nerve bundles, peak action potential amplitude, recorded by a pair of external Ag-AgCl electrodes.; format: functional
How it was run: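 Libinia emarginata claw/walking-leg nerve bundles; compound applied in external bath at 1 mM for 20 min in physiological saline (416 mM NaCl, 10 mM KCl, 11 mM CaCl2, 55 mM MgCl2, 2.5 mM NaHCO3, pH 8.0); 0.4-ms threshold pulses; 18-20 °C; % decrease in peak compound action potential amplitude via external Ag-AgCl electrodes; mean ± SE of 4-6 experiments.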

Majidae [3] = test: The compound was tested for optical responses recorded from spider crab walking leg nerve bundles upon staining.; format: functional
How it was run: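 Nerve bundles stained 30 min in Tris-buffered artificial sea water (pH 8) with 25-50 nM dye, poorly soluble dyes first dissolved in 0.1 mL 95% EtOH per 100 mL; excitation with 365 ± 10 nm light from xenon-mercury lamp; time-averaged fluorescence recorded with extracellular compound action potential; ΔI/I (excitation-linked change over resting intensity); mean ± SE of 2-8 experiments.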

| SMILES | Recovery (Majidae [1]) | Decrease (Majidae [2]) | Delta I/I (Majidae [3]) |
| --- | --- | --- | --- |
| C[C@@H](Cc1ccc(N)cc1)N(C)C | 100% | 33% |  |
| C[C@H](Cc1ccccc1)NC(=O)c1cccc2c(N(C)C)cccc12 |  |  | 0.00035 |
| CN(C)c1cccc2c(S(=O)(=O)N[C@@H](CO)Cc3ccccc3)cccc12 |  |  | 0.00015 |
| CN(C)c1cccc2c(C(=O)N[C@H](CO)Cc3ccccc3)cccc12 |  |  | 0.00024 |
| C[C@H](Cc1ccc(N)cc1)N(C)C | 100% | 28% |  |
| C[C@H](Cc1ccccc1)NS(=O)(=O)c1cccc2c(N(C)C)cccc12 |  |  | 8.5e-05 |
| C[C@@H](Cc1ccccc1)NS(=O)(=O)c1cccc2c(N(C)C)cccc12 |  |  | 7e-05 |
| C[C@@H](Cc1ccccc1)NC(=O)c1cccc2c(N(C)C)cccc12 |  |  | 0.00038 |
| CN(C)c1cccc2c(C(=O)N[C@@H](CO)Cc3ccccc3)cccc12 |  |  | 0.00025 |
| C[C@H](Cc1ccc([N+](=O)[O-])cc1)N(C)C | 46% | 93% |  |
| C[C@@H](Cc1ccc([N+](=O)[O-])cc1)N(C)C | 35% | 84% |  |
| CN(C)c1cccc2c(S(=O)(=O)N[C@H](CO)Cc3ccccc3)cccc12 |  |  | 0.00018 |
